Experimental data taken from ChEMBL document CHEMBL1142725, “Synthesis and discovery of pyrazine-pyridine biheteroaryl as a novel series of potent vascular endothelial growth factor receptor-2 inhibitors” (J Med Chem, 2005).

How the values were obtained:
[1] = target: Vascular endothelial growth factor receptor 2 (Homo sapiens, UniProt P35968); experiment: Inhibition of human vascular endothelial growth factor receptor 2
[2] = target: Cyclin-dependent kinase 1 (Homo sapiens, UniProt P06493); experiment: Inhibition of human cyclin-dependent kinase 1
[3] = target: Protein kinase C beta type (Homo sapiens, UniProt P05771); experiment: Inhibition of protein kinase C beta 2
Casein kinase II = Casein kinase II (Homo sapiens, UniProt P19784+P67870+P68400); experiment: Inhibition of casein kinase II; assay type: protein-complex assay
[4] = target: cAMP-dependent protein kinase (PKA) (Homo sapiens, UniProt P22694+P17612+P22612); experiment: Inhibition of protein kinase A; assay type: protein assay
[5] = target: Cyclin-dependent kinase 4 (Homo sapiens, UniProt P11802); experiment: Inhibition of cyclin-dependent kinase 4
[6] = target: Mitogen-activated protein kinase 1 (Homo sapiens, UniProt P28482); experiment: Inhibition of mitogen activated protein kinase (ERK2)
[7] = target: Fibroblast growth factor receptor 2 (Homo sapiens, UniProt P21802); experiment: Inhibition of fibroblast growth factor receptor 2
[8] = target: Vascular endothelial growth factor receptor (Homo sapiens, UniProt P17948+P35916+P35968); experiment: Inhibition of VEGF-stimulated human umbilical vein endothelial cell proliferation; assay type: functional, cell-based
Method in brief: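 HUVEC trypsinized and seeded in F-12K with 0.2% heat-inactivated FBS, stimulated with 2 ng/well VEGF with or without compound. BrdU added 24 h after VEGF, then incubated another 20-24 h. Incorporation read by BrdU cell-proliferation ELISA.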

HeLa = experiment: Inhibitory concentration against Proliferation of HeLa cells (cervical adenocarcinoma); assay type: functional, cell-based; details: Homo sapiens
Method in brief: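 HeLa cells grown in MEM with 0.1 mM nonessential amino acids, 1 mM pyruvate, 2 mM L-glutamine and 10% FCS at 37 °C, 5% CO2. Seeded in scintillating microplates in complete medium and incubated 24 h. Compound added for 24 h, then 0.2 µCi methyl-[14C]thymidine per well for a further 24 h.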

[9] = target: Protein kinase C gamma type (Homo sapiens, UniProt P05129); experiment: Inhibition of protein kinase C gamma

Cyclin-dependent kinase 1, sequence (P06493 whole entry): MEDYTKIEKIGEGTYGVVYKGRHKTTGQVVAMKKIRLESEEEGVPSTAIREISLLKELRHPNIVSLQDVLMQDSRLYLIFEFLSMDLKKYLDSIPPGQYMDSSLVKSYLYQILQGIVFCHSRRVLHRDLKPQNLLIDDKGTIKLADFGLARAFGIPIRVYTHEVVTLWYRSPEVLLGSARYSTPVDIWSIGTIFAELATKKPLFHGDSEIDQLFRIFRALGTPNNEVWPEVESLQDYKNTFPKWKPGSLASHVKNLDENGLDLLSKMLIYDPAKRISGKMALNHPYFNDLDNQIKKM
Vascular endothelial growth factor receptor 2, sequence (P35968 whole entry): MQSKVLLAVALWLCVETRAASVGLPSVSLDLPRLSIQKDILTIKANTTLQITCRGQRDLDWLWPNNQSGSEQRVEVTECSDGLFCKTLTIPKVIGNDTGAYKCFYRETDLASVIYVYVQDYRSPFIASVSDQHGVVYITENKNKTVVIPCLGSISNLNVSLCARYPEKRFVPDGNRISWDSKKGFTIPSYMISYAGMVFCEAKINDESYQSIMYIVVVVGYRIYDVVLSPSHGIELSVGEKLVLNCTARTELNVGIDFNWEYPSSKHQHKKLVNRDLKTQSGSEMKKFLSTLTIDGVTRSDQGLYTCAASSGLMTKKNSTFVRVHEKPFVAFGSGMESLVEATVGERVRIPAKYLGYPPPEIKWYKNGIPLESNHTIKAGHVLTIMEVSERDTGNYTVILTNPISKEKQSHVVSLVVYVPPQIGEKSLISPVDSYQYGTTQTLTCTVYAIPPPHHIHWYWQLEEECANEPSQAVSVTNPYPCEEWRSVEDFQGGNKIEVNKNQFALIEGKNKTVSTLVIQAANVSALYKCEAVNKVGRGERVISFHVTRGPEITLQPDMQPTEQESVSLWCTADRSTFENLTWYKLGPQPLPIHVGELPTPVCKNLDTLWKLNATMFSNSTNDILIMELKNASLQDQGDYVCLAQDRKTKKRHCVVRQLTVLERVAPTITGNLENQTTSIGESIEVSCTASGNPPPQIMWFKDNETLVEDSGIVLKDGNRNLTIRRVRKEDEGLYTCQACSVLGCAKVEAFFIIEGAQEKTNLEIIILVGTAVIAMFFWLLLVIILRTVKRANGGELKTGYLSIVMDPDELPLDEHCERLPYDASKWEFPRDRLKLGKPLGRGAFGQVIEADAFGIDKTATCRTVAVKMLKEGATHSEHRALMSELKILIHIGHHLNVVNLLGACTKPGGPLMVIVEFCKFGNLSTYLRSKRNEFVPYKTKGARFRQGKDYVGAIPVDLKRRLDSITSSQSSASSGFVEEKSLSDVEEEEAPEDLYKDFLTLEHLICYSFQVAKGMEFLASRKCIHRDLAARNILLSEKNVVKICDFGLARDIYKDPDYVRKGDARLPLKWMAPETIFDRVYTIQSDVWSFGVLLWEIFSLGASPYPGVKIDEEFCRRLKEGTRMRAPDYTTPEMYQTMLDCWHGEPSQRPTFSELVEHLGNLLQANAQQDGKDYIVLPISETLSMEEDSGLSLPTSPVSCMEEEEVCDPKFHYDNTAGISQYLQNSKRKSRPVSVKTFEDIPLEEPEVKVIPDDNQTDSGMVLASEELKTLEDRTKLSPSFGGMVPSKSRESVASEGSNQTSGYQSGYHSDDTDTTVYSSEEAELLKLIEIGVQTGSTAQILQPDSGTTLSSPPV
Fibroblast growth factor receptor 2, sequence (P21802 whole entry): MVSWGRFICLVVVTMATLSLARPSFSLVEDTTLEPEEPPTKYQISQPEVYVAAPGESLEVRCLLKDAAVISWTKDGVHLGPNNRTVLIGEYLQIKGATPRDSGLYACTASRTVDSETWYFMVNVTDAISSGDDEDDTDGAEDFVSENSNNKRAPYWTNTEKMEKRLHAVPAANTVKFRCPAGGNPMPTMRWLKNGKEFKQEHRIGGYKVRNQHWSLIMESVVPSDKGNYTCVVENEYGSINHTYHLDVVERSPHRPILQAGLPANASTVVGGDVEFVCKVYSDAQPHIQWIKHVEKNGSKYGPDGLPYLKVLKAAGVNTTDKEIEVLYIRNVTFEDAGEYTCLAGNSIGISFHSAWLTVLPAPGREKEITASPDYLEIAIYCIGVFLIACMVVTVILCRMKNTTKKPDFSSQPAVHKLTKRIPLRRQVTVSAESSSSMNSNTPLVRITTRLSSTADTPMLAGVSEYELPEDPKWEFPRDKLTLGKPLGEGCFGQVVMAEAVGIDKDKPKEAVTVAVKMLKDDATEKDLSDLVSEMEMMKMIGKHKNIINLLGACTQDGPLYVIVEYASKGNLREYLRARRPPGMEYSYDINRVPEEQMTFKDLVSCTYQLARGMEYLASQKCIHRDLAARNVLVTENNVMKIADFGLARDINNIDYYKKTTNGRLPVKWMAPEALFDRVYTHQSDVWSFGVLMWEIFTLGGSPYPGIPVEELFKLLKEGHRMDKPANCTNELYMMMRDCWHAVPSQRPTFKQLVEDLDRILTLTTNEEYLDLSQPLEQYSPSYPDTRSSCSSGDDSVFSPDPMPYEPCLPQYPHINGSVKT
Casein kinase II, sequence (P67870 whole entry): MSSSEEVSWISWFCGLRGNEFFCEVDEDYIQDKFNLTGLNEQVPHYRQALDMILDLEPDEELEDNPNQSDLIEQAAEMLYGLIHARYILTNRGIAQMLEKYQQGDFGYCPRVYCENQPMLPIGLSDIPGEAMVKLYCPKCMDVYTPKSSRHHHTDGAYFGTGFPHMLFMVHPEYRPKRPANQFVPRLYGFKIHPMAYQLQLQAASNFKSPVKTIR
Casein kinase II, sequence (P68400 whole entry): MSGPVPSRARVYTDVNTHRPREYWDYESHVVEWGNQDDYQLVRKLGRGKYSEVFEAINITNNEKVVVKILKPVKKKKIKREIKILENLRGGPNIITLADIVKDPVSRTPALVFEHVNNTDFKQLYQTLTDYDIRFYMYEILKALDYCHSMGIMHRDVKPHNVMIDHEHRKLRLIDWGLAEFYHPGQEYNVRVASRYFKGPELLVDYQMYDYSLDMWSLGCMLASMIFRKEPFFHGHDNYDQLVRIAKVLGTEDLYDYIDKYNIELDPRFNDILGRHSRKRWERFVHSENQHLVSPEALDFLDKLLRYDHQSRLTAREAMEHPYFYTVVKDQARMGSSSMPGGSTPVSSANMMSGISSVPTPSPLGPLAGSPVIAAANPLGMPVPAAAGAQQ
Casein kinase II, sequence (P19784 whole entry): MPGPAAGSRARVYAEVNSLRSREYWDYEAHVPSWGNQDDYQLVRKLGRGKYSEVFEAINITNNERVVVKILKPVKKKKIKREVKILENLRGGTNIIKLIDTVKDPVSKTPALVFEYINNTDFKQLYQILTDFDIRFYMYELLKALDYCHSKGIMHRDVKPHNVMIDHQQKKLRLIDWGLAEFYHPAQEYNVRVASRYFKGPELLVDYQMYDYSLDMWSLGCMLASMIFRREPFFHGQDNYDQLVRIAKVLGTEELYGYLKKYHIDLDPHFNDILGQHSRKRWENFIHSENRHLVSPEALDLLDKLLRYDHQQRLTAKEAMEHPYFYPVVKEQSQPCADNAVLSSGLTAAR
Mitogen-activated protein kinase 1, sequence (P28482 whole entry): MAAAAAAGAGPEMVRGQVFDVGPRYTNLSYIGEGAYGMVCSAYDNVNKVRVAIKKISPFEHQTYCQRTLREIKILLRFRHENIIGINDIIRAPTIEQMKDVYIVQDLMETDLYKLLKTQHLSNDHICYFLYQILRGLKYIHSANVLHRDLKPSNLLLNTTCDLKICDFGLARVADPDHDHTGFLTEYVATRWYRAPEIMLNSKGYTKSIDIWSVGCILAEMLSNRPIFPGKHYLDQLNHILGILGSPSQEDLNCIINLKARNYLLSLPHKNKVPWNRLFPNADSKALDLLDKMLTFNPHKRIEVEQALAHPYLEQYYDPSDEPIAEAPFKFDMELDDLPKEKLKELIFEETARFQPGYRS
Cyclin-dependent kinase 4, sequence (P11802 whole entry): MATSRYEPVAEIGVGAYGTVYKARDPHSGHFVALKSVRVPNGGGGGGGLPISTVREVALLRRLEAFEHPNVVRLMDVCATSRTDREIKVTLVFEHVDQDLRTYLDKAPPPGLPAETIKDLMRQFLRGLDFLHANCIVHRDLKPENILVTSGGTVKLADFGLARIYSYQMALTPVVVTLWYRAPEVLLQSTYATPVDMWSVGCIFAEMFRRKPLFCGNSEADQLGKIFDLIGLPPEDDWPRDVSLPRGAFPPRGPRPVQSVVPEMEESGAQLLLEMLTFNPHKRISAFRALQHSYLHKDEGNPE

| IC50 [1] | IC50 [2] | Structure (SMILES) | also measured |
| --- | --- | --- | --- |
| 497 nM | > 10000 nM | OCCCNc1cncc(-c2cncc(Nc3cccc(Cl)c3)n2)n1 |  |
| 500 nM | 500 nM | OCCCNc1cc(-c2cncc(Nc3cccc(Cl)c3)n2)ccn1 |  |
| 761 nM | 2220 nM | OCCCNc1cnccc1-c1cncc(Nc2cccc(Cl)c2)n1 |  |
|  | 17 nM | OCCCNc1cc(-c2ccnc(Nc3cccc(Cl)c3)n2)ccn1 |  |
| > 10000 nM | > 10000 nM | OCCCNc1cccc(-c2cncc(Nc3cccc(Cl)c3)n2)n1 |  |
| > 10000 nM | > 10000 nM | OCCCNc1ccc(-c2ncncc2Nc2cccc(Cl)c2)cn1 |  |
| > 10000 nM | 2400 nM | OCCCNc1cncc(-c2cc(Nc3cccc(Cl)c3)ncn2)c1 |  |
| > 10000 nM | > 10000 nM | OCCCNc1cncc(-c2cnc(Nc3cccc(Cl)c3)cn2)c1 |  |
| > 10000 nM | > 10000 nM | OCCCNc1ccc(-c2cncc(Nc3cccc(Cl)c3)n2)nc1 |  |
| 708 nM | 8080 nM | OCCCNc1ncc(-c2cncc(Nc3cccc(Cl)c3)n2)s1 |  |
| 84 nM |  | OCCCNc1cncc(-c2cncc(Nc3cccc(Cl)c3)n2)c1 | IC50 [3]: > 10000 nM; IC50 (Casein kinase II): > 10000 nM; IC50 [4]: > 10000 nM; IC50 [5]: > 10000 nM; IC50 [6]: > 10000 nM; IC50 [7]: 210 nM; IC50 [8]: 5 nM; IC50 (HeLa): > 10000 nM; IC50 [9]: > 10000 nM |
| > 10000 nM | > 10000 nM | OCCCNc1cncc(-c2ncc(Nc3cccc(Cl)c3)cn2)c1 |  |
| 2110 nM | > 10000 nM | OCCCNc1ncc(-c2cncc(Nc3cccc(Cl)c3)n2)o1 |  |
